In publication PMC2909360 (Molecular microbiology, 2010):
Read-outs that look alike come from different tables or passages of the source.

Key:
[1] = biological target: T1, purified human cathepsin H (Homo sapiens, UniProt P09668); assay: Inhibition of cathepsin H, fluorogenic substrate assay; type: biochemical
T1 sequence (P09668 98-335): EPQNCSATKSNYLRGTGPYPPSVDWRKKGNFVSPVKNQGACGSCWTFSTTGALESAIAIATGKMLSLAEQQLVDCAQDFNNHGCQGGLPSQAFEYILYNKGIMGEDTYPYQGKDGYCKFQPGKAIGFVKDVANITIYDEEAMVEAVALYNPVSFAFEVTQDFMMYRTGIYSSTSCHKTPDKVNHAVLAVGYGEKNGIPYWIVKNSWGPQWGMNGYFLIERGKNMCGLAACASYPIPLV

[2] = biological target: purified bovine cathepsin B (Bos taurus, UniProt P07688); assay: Inhibition of cathepsin B, fluorogenic substrate assay; type: biochemical
Summary of the method: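 Pre-incubated 10 min at room temperature with increasing inhibitor concentrations, then Z-Leu-Arg-AMC added (0.25 mM final) at 30°C. Linear hydrolysis rate read for 20 min (ex 365/em 450 nm). Triplicates, mean ± SEM. IC50 from activity loss.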

B1: sialoL: salivary cystatin (cysteine protease inhibitor) from the tick Ixodes scapularis, recombinant from E. coli (protein)
chain: TGVFGGYSERANHQANPEFLNLAHYATSTWSAQQPGKTHFDTVAEVVKVETQVVAGTNYRLTLKVAESTCELTSTYNKDTCLPKADAAHRTCTTVVFENLQGDKSVSPFECEAA
- inhibition of cathepsin H (in words) [1]: no inhibition
- inhibition of cathepsin B (in words) [2]: no inhibition

B2: sialoL2: salivary cystatin (cysteine protease inhibitor) from the tick Ixodes scapularis, recombinant from E. coli (protein)
chain: MELALRGGYRERSNQDDPEYLELAHYATSTWSAQQPGKTHFDTVVEVLKVETQTVAGTNYRLTLKVAESTCELTSTYNKDTCQANANAAQRTCTTVIYRNLQGEKSISSFECAAA
- inhibition of cathepsin H (in words) ([1]; listed as sialostatin L2): no detectable inhibition
- inhibition of cathepsin B (in words) [2]: no inhibition
